In ChEMBL document CHEMBL4689842, “EUbOPEN Chemogenomics Library wave 1” (2021):

Test system: Fibroblast
Test: Multiplex assay against human fibroblast
Format: toxicity, cell-based
Summary of the method: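 Live cells were stained at seeding with Hoechst33342, BioTracker Green Microtubule Cytoskeleton Dye, MitoTracker Red and Annexin V Alexa Fluor 680. Following compound addition, they were imaged on a CQ1 microscope at 37°C and 5% CO2 and gated by CellPathfinder machine learning into Hoechst high-intensity objects or normal cells, with normal cells split into healthy, pyknosed or fragmented nuclei and pyknosed cells into mitotic or apoptotic. Tubulin, mitochondrial-mass and membrane-permeability phenotypes are per cents of healthy-nucleus cells.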

[1] = 12 h, 1 µM, compound concentration 1 uM, replicate 1
[2] = 12 h, 1 µM, compound concentration 1 uM, replicate 2
[3] = 12 h, 10 µM, compound concentration 10 uM, replicate 1
[4] = 12 h, 10 µM, compound concentration 10 uM, replicate 2
[5] = 24 h, 1 µM, compound concentration 1 uM, replicate 1
[6] = 24 h, 1 µM, compound concentration 1 uM, replicate 2
[7] = 24 h, 10 µM, compound concentration 10 uM, replicate 1
[8] = 24 h, 10 µM, compound concentration 10 uM, replicate 2
[9] = 48 h, 1 µM, compound concentration 1 uM, replicate 1
[10] = 48 h, 1 µM, compound concentration 1 uM, replicate 2
[11] = 48 h, 10 µM, compound concentration 10 uM, replicate 1
[12] = 48 h, 10 µM, compound concentration 10 uM, replicate 2

`O=C(Nc1ccc(-c2ccnc(Nc3ccc(N4CCOCC4)cc3)n2)cc1)[C@@H]1CCCN1` was tested, and the “Population Apoptotic (%)” value [1] was 58%, the “Population Fragmented Nuclei (%)” value [1] was 25% and the “Population Healthy Nuclei (%)” value [1] was 41%. The “Population Hoechst High Intensity Objects (%)” value [1] was 13%, the “Population Membrane Permeable-Phenotype (%)” value [1] was 36% and the “Population Mitochondria Different-Phenotype (%)” value [1] was 11%. The “Population Mitotic Cells (%)” value [1] was 41%, the “Population Normal (%)” value [1] was 87% and the “Population Pyknosed Nuclei (%)” value [1] was 33%. The “Population Tubulin-Different-Phenotype (%)” value [1] was 47%, the “Total Cell Count” value [1] was 100 and the “Population Apoptotic (%)” value [2] was 33%. For the same molecule, the “Population Fragmented Nuclei (%)” value [2] was 13%, the “Population Healthy Nuclei (%)” value [2] was 76% and the “Population Hoechst High Intensity Objects (%)” value [2] was 7%. The “Population Membrane Permeable-Phenotype (%)” value [2] was 4%, the “Population Mitochondria Different-Phenotype (%)” value [2] was 10% and the “Population Mitotic Cells (%)” value [2] was 66%. The “Population Normal (%)” value [2] was 92%, the “Population Pyknosed Nuclei (%)” value [2] was 10% and the “Population Tubulin-Different-Phenotype (%)” value [2] was 10%. For the same molecule, the “Total Cell Count” value [2] was 65, the “Population Apoptotic (%)” value [3] was 39% and the “Population Fragmented Nuclei (%)” value [3] was 35%. The “Population Healthy Nuclei (%)” value [3] was 30%, the “Population Hoechst High Intensity Objects (%)” value [3] was 13% and the “Population Membrane Permeable-Phenotype (%)” value [3] was 28%. The “Population Mitochondria Different-Phenotype (%)” value [3] was 25%, the “Population Mitotic Cells (%)” value [3] was 60% and the “Population Normal (%)” value [3] was 86%. For the same molecule, the “Population Pyknosed Nuclei (%)” value [3] was 33%, the “Population Tubulin-Different-Phenotype (%)” value [3] was 74% and the “Total Cell Count” value [3] was 146. The “Population Apoptotic (%)” value [4] was 77%, the “Population Fragmented Nuclei (%)” value [4] was 7% and the “Population Healthy Nuclei (%)” value [4] was 77%. For the same molecule, the “Population Hoechst High Intensity Objects (%)” value [4] was 5%, the “Population Membrane Permeable-Phenotype (%)” value [4] was 8% and the “Population Mitochondria Different-Phenotype (%)” value [4] was 28%. For the same molecule, the “Population Mitotic Cells (%)” value [4] was 22%, the “Population Normal (%)” value [4] was 94% and the “Population Pyknosed Nuclei (%)” value [4] was 14%. The “Population Tubulin-Different-Phenotype (%)” value [4] was 44%, the “Total Cell Count” value [4] was 65 and the “Population Apoptotic (%)” value [5] was 52%. The “Population Fragmented Nuclei (%)” value [5] was 24%, the “Population Healthy Nuclei (%)” value [5] was 52% and the “Population Hoechst High Intensity Objects (%)” value [5] was 9%. For the same molecule, the “Population Membrane Permeable-Phenotype (%)” value [5] was 22%, the “Population Mitochondria Different-Phenotype (%)” value [5] was 6% and the “Population Mitotic Cells (%)” value [5] was 47%. The “Population Normal (%)” value [5] was 91%, the “Population Pyknosed Nuclei (%)” value [5] was 23% and the “Population Tubulin-Different-Phenotype (%)” value [5] was 35%. The “Total Cell Count” value [5] was 100, the “Population Apoptotic (%)” value [6] was 60% and the “Population Fragmented Nuclei (%)” value [6] was 7%. The “Population Healthy Nuclei (%)” value [6] was 85%, the “Population Hoechst High Intensity Objects (%)” value [6] was 6% and the “Population Membrane Permeable-Phenotype (%)” value [6] was 3%. The “Population Mitochondria Different-Phenotype (%)” value [6] was 19%, the “Population Mitotic Cells (%)” value [6] was 40% and the “Population Normal (%)” value [6] was 93%. The “Population Pyknosed Nuclei (%)” value [6] was 7%, the “Population Tubulin-Different-Phenotype (%)” value [6] was 10% and the “Total Cell Count” value [6] was 63. The “Population Apoptotic (%)” value [7] was 57%, the “Population Fragmented Nuclei (%)” value [7] was 37% and the “Population Healthy Nuclei (%)” value [7] was 48%. For the same molecule, the “Population Hoechst High Intensity Objects (%)” value [7] was 12%, the “Population Membrane Permeable-Phenotype (%)” value [7] was 16% and the “Population Mitochondria Different-Phenotype (%)” value [7] was 21%. For the same molecule, the “Population Mitotic Cells (%)” value [7] was 42%, the “Population Normal (%)” value [7] was 87% and the “Population Pyknosed Nuclei (%)” value [7] was 13%. The “Population Tubulin-Different-Phenotype (%)” value [7] was 74%, the “Total Cell Count” value [7] was 156 and the “Population Apoptotic (%)” value [8] was 58%. The “Population Fragmented Nuclei (%)” value [8] was 18%, the “Population Healthy Nuclei (%)” value [8] was 64% and the “Population Hoechst High Intensity Objects (%)” value [8] was 1%. For the same molecule, the “Population Membrane Permeable-Phenotype (%)” value [8] was 13%, the “Population Mitochondria Different-Phenotype (%)” value [8] was 17% and the “Population Mitotic Cells (%)” value [8] was 41%. For the same molecule, the “Population Normal (%)” value [8] was 98%, the “Population Pyknosed Nuclei (%)” value [8] was 17% and the “Population Tubulin-Different-Phenotype (%)” value [8] was 22%. The “Total Cell Count” value [8] was 72, the “Population Apoptotic (%)” value [9] was 60% and the “Population Fragmented Nuclei (%)” value [9] was 29%. The “Population Healthy Nuclei (%)” value [9] was 60%, the “Population Hoechst High Intensity Objects (%)” value [9] was 9% and the “Population Membrane Permeable-Phenotype (%)” value [9] was 26%. The “Population Mitochondria Different-Phenotype (%)” value [9] was 4%, the “Population Mitotic Cells (%)” value [9] was 40% and the “Population Normal (%)” value [9] was 90%. For the same molecule, the “Population Pyknosed Nuclei (%)” value [9] was 9%, the “Population Tubulin-Different-Phenotype (%)” value [9] was 27% and the “Total Cell Count” value [9] was 111. For the same molecule, the “Population Apoptotic (%)” value [10] was 50%, the “Population Fragmented Nuclei (%)” value [10] was 18% and the “Population Healthy Nuclei (%)” value [10] was 76%. For the same molecule, the “Population Membrane Permeable-Phenotype (%)” value [10] was 18%, the “Population Mitotic Cells (%)” value [10] was 50% and the “Population Pyknosed Nuclei (%)” value [10] was 4%. For the same molecule, the “Population Tubulin-Different-Phenotype (%)” value [10] was 30%, the “Total Cell Count” value [10] was 101 and the “Population Apoptotic (%)” value [11] was 83%. For the same molecule, the “Population Fragmented Nuclei (%)” value [11] was 44%, the “Population Healthy Nuclei (%)” value [11] was 50% and the “Population Hoechst High Intensity Objects (%)” value [11] was 22%. The “Population Membrane Permeable-Phenotype (%)” value [11] was 15%, the “Population Mitochondria Different-Phenotype (%)” value [11] was 2% and the “Population Mitotic Cells (%)” value [11] was 16%. For the same molecule, the “Population Normal (%)” value [11] was 77%, the “Population Pyknosed Nuclei (%)” value [11] was 4% and the “Population Tubulin-Different-Phenotype (%)” value [11] was 61%. For the same molecule, the “Total Cell Count” value [11] was 179, the “Population Apoptotic (%)” value [12] was 33% and the “Population Fragmented Nuclei (%)” value [12] was 32%. The “Population Healthy Nuclei (%)” value [12] was 64%, the “Population Hoechst High Intensity Objects (%)” value [12] was 6% and the “Population Membrane Permeable-Phenotype (%)” value [12] was 20%. For the same molecule, the “Population Mitochondria Different-Phenotype (%)” value [12] was 3%, the “Population Mitotic Cells (%)” value [12] was 66% and the “Population Normal (%)” value [12] was 93%. For the same molecule, the “Population Pyknosed Nuclei (%)” value [12] was 3%, the “Population Tubulin-Different-Phenotype (%)” value [12] was 53% and the “Total Cell Count” value [12] was 99.
